For assay [1], the target named is Mu-type opioid receptor (Rattus norvegicus) (UniProt P33535). As to the kind of experiment: Inhibition of MOPr desensitization in wistar rat LC neuron cells assessed as reduction in the Met-Enk induced desensitization incubated for 15 mins before. The assay is classed as functional, cell-based. Conditions: dose 3-30 µM. The gist of the method: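 Whole-cell patch clamp of GIRK currents in locus coeruleus slices from male Wistar rats (5–8 weeks). Inhibitor was given at least 15 min before and during the agonist, all drugs by superfusion. Percent desensitization was taken over 10 min of opioid agonist application. Met-Enk n = 5, endomorphin-2 n = 6; ANOVA.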

For assay [2] the target is unchanged. As to the kind of experiment: Inhibition of MOPr desensitization in wistar rat LC neuron cells assessed as reduction in the Met-Enk induced desensitization at 30 uM incubated for 15 mins before in the presence of PD98059. Type of assay: functional, cell-based.
For assay [3] the target is unchanged. As to the kind of experiment: Inhibition of MOPr desensitization in wistar rat LC neuron cells assessed as reduction in the Met-Enk induced desensitization at 30 uM incubated for 15 mins before in the presence of amlexanox. The assay is classed as functional, cell-based.
The target is the same in assay [4]. As to the kind of experiment: Inhibition of HA-tagged rat MOPr in HEK293 cells assessed as prevention in DAMGO induced MOPr phosphorylation at Thr370 level at 30 uM preincubated for 30 mins by western blot analysis. The assay is classed as functional, cell-based. In general terms: A western blot detects proteins with antibodies after separation by electrophoresis.

Assay [5] has the same target. As to the kind of experiment: Inhibition of HA-tagged rat MOPr in HEK293 cells assessed as reduction in DAMGO induced MOPr internalization level at 30 uM preincubated for 30 mins by confocal microscopy analysis. Type of assay: functional, cell-based. Put shortly:
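HA-MOPr HEK 293 cells were prelabeled with anti-HA at 4°C for 1 h, then given inhibitor (30 μM) 30 min at 37°C and DAMGO 10 μM. Cells were stained with a fluorescein secondary and Hoechst and imaged by confocal microscopy (63× oil); repeated 3 times.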

Assay [6] has as its target Ribosomal protein S6 kinase alpha-1 (Homo sapiens) (UniProt Q15418). As to the kind of experiment: Inhibition of human RSK1 assessed as remaining activity at 1 uM in presence of 32ATP relative to control. Put shortly:
(§1)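 Express panel of 52 purified human kinases run in vitro. Kinase activity was measured directly by a radioactive filter-binding assay with ³²ATP, at ATP levels at or below each kinase's calculated Km for ATP. The compound was tested at 1 μM. Each assay was run in duplicate, and activity is given as the mean percentage (with S.D.) of activity without inhibitor.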

Assay [7] has as its target Serine/threonine-protein kinase D1 (Homo sapiens) (UniProt Q15139). As to the kind of experiment: Inhibition of human PKD1 assessed as remaining activity at 1 uM in presence of 32ATP relative to control. Put shortly: as §1
The target of assay [8] is Tyrosine-protein kinase BTK (Homo sapiens) (UniProt Q06187). As to the kind of experiment: Inhibition of human BTK assessed as remaining activity at 1 uM in presence of 32ATP relative to control. The gist of the method: (§2)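 Express screen of 52 purified human kinases run as a radioactive filter-binding assay with 32ATP, at 1 μM inhibitor. ATP was at or below each kinase's calculated Km. Activity is given as percent of the activity without inhibitor. Run in duplicate; mean with S.D.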

The target of assay [9] is Serine/threonine-protein kinase Chk2 (Homo sapiens) (UniProt O96017). As to the kind of experiment: Inhibition of human CHK2 assessed as remaining activity at 1 uM in presence of 32ATP relative to control. The gist of the method:
as §2

Assay [10] deals with Receptor-interacting serine/threonine-protein kinase 2 (Homo sapiens) (UniProt O43353). As to the kind of experiment: Inhibition of human RIPK2 assessed as remaining activity at 1 uM in presence of 32ATP relative to control. Put shortly:
as §1

The target in assay [11] is High affinity nerve growth factor receptor (Homo sapiens) (UniProt P04629). As to the kind of experiment: Inhibition of human TrkA assessed as remaining activity at 1 uM in presence of 32ATP relative to control. Put shortly: as §1
In assay [12] the target is Mitogen-activated protein kinase; ERK1/ERK2 (Homo sapiens) (UniProt P27361+P28482). As to the kind of experiment: Inhibition of ERK1/2 (unknown origin) at 1 uM in presence of 32ATP relative to control. Type of assay: protein assay. Put shortly:
as §2

The target in assay [13] is Beta-adrenergic receptor kinase 1 (Homo sapiens) (UniProt P25098). As to the kind of experiment: Inhibition of human GRK2 at 1 uM relative to control.

SMILES strings stand for the structures. Activity calls are given as the source filed them. No cut-off for these calls is given here.

By inhibition is commonly meant the drop in the measured response relative to a control, in per cent.

Chain of Mu-type opioid receptor (Rattus norvegicus) (P33535 whole entry, the tested form may be a part): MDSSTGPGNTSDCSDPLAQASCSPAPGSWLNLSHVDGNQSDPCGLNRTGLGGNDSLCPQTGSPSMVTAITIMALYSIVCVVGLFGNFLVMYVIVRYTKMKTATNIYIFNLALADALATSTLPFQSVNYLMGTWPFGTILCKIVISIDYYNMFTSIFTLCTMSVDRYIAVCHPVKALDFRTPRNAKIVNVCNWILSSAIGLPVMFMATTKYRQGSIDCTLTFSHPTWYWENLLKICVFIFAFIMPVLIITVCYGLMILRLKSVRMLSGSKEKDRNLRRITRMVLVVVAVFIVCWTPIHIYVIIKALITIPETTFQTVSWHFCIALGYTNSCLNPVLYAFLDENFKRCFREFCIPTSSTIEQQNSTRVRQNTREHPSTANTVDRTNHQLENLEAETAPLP
Chain of Ribosomal protein S6 kinase alpha-1 (Homo sapiens) (Q15418 whole entry): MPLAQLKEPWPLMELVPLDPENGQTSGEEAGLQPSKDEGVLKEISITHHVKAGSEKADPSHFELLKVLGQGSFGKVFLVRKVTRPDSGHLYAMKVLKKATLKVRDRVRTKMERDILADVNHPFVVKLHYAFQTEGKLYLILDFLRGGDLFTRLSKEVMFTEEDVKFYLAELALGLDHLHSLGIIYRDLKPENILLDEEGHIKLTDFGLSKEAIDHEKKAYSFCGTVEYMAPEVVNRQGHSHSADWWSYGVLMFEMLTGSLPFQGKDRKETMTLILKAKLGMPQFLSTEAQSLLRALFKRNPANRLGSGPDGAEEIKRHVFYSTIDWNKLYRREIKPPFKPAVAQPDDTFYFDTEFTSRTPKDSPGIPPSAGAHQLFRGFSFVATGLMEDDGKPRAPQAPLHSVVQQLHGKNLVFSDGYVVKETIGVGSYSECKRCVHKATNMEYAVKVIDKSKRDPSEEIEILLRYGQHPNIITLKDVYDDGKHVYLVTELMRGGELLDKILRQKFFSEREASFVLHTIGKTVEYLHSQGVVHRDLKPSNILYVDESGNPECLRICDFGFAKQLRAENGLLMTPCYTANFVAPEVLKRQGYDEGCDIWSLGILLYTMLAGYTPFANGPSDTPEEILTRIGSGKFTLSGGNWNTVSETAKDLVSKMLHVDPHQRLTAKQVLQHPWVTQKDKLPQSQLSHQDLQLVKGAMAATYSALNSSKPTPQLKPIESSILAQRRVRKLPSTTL
Chain of High affinity nerve growth factor receptor (Homo sapiens) (P04629 33-796 limits assumed): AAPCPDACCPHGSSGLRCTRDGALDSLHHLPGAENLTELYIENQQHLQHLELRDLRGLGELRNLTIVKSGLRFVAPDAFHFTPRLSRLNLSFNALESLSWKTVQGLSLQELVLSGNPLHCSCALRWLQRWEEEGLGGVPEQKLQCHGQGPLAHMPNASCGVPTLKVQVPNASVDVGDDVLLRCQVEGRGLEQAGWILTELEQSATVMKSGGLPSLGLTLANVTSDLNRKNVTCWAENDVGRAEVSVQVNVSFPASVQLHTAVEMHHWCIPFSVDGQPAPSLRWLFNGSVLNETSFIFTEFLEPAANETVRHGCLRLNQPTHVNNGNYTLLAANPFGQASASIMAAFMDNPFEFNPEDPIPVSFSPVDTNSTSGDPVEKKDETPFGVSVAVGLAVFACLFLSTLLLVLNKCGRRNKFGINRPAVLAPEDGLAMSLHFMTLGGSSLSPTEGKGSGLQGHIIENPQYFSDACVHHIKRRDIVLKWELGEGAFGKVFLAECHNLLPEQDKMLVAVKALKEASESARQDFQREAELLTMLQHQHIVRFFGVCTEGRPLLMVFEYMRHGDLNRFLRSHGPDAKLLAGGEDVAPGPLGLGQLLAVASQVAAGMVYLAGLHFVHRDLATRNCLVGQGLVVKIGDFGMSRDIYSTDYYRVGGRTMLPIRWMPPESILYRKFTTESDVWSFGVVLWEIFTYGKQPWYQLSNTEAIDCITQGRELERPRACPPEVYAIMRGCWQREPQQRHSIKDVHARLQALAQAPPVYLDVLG
Chain of Serine/threonine-protein kinase Chk2 (Homo sapiens) (O96017 whole entry): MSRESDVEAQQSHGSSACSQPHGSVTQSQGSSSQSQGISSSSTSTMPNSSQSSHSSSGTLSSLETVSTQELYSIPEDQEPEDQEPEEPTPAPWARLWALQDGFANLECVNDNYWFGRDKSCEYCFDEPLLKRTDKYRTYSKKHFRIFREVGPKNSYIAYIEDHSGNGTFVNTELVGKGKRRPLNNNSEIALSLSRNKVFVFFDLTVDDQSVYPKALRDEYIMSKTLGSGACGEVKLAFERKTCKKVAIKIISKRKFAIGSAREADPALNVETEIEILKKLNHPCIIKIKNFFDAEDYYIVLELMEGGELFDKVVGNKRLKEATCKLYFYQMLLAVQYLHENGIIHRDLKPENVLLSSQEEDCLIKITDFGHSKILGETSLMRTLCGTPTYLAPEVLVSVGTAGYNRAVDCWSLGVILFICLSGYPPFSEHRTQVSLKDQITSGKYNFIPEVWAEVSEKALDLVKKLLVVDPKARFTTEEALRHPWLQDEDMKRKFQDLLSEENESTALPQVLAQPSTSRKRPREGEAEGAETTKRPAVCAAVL
Chain of Mitogen-activated protein kinase; ERK1/ERK2 (Homo sapiens) (P27361 whole entry, looked up): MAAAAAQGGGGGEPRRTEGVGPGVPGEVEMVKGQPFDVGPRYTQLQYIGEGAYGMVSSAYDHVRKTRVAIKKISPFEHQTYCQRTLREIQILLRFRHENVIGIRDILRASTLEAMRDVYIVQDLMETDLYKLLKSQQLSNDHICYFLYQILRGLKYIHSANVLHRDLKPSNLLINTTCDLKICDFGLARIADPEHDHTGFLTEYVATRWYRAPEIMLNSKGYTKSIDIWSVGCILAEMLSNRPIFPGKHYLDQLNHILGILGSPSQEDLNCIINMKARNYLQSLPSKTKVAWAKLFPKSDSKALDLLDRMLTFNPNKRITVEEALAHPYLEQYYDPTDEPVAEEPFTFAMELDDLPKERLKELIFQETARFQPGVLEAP
Chain of Mitogen-activated protein kinase; ERK1/ERK2 (Homo sapiens) (P28482 whole entry, looked up): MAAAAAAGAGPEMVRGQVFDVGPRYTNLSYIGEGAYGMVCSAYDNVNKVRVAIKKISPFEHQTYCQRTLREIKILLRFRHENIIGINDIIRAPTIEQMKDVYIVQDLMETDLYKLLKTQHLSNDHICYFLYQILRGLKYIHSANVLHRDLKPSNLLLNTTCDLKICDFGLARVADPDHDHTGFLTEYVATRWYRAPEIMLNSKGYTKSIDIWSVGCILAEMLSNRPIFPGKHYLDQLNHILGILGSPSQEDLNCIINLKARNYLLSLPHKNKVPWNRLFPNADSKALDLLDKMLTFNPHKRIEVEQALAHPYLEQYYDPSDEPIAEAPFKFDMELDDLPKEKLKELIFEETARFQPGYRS
Chain of Tyrosine-protein kinase BTK (Homo sapiens) (Q06187 whole entry): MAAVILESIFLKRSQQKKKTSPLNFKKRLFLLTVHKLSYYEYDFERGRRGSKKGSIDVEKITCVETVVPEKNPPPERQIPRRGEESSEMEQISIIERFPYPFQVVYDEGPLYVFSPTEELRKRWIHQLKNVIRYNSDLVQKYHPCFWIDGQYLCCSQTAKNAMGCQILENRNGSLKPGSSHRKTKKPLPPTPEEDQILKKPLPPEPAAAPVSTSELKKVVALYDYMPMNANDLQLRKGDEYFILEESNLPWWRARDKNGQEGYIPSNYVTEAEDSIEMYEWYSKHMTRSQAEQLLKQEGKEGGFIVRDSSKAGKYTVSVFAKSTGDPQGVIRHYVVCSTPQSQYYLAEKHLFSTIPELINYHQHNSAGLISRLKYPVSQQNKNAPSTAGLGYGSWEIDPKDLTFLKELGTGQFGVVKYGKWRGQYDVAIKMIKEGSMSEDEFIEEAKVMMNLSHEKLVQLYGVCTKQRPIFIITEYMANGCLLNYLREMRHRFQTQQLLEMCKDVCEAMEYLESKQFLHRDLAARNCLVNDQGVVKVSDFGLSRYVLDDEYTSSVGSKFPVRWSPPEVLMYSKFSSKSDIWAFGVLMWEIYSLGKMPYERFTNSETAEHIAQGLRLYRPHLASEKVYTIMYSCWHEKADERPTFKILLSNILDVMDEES
Chain of Receptor-interacting serine/threonine-protein kinase 2 (Homo sapiens) (O43353 whole entry): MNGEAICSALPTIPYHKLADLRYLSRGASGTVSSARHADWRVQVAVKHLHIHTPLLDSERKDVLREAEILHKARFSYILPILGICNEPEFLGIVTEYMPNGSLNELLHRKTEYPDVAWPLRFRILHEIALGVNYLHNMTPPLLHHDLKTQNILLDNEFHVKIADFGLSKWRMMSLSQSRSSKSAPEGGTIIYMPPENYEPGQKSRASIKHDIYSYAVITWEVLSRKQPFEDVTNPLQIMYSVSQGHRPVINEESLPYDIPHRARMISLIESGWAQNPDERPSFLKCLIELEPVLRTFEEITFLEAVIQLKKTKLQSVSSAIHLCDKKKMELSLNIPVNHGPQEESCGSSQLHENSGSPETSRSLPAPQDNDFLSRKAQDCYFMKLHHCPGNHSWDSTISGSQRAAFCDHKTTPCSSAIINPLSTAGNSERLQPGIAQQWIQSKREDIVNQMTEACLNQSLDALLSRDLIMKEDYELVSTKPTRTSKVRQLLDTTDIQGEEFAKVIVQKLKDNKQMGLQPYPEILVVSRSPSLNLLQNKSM

For `Cn1c(CNc2cccc(C(=O)NCc3ccccc3C(F)(F)F)c2)nnc1-c1ccncc1`, the inhibition entry in assay [1] was “Dose-Dependent Effect”; in assay [12] it was less than 20%; in assay [13], more than 90%. The inhibition result in [2] and in assay [3] was “inactive” throughout. Moreover, the inhibition result in [4] and in assay [5] was “Active” each time. Also, the Activity in [6] stood at 48%; in assay [7], 65%; in assay [8], 72%; in [9] it was 79%; in [10] it was 93%; in [11] it was 106%.

(Values after ChEMBL document CHEMBL5705902, “Role of G Protein-Coupled Receptor Kinases 2 and 3 in μ-Opioid Receptor Desensitization and Internalization” (Mol Pharmacol, 2015).)
